ChEMBL document CHEMBL2034924, “Optimization of a Potent, Orally Active S1P1 Agonist Containing a Quinolinone Core” (ACS Med Chem Lett, 2012)
In brackets after ≈: the same amount, converted by molar mass.

Columns and labels:
[1] = target: T1, Sphingosine 1-phosphate receptor 1 (Homo sapiens, UniProt P21453); experiment: Agonist activity at human S1P1 receptor expressed in human U2OS cells co-expressing eGFP assessed as receptor internalization after 1 hr relative to 1-(4-(6-benzylbenzofuran-2-yl)-3-fluorobenzyl)azetidine-3-carboxylic acid; type: functional, cell-based
[2] = target: T2, Sphingosine 1-phosphate receptor 3 (Homo sapiens, UniProt Q99500); experiment: Agonist activity at human S1P3 receptor expressed in CHO cells coexpressing Gq/i5 G-protein assessed as Ca2+ mobilization after 60 to 90 mins by FLIPR assay relative to 0.2 uM S1P
[3] = target: T2, Sphingosine 1-phosphate receptor 3; experiment: Agonist activity at human S1P3 receptor expressed in CHO cells coexpressing Gq/i5 G-protein assessed as Ca2+ mobilization after 60 to 90 mins by FLIPR assay; type: functional, cell-based
In short: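 Ca2+ mobilization in CHO-K1 cells transfected with hS1P3/Gq/i5. EC50 is the molar concentration giving a half-maximal response.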

[4] = target: T1, Sphingosine 1-phosphate receptor 1; experiment: Agonist activity at human S1P1 receptor expressed in human U2OS cells co-expressing eGFP assessed as receptor internalization after 1 hr; type: functional, cell-based
In short: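 U2OS cells expressing an hS1P1-GFP fusion protein; the read-out was receptor internalization. EC50 is the molar concentration giving a half-maximal response.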

Rattus norvegicus [5] = experiment: AUC (0 to 24 hrs) in rat at 100 mg/kg, po; type: ADME, organism-based, Plasma; design: time < 24 hr, dose 100 mg/kg, route oral; conditions: in vivo
[6] = AUC (0 to 24 hrs) in rat at 3 mg/kg, po; type: ADME, organism-based; design: time < 24 hr, dose 3 mg/kg, route oral; conditions: plasma
[7] = target: T2, Sphingosine 1-phosphate receptor 3; experiment: Agonist activity at human S1P3 receptor expressed in CHO cells coexpressing Gq/i5 G-protein assessed as Ca2+ mobilization at 25 uM after 60 to 90 mins by FLIPR assay; type: functional, cell-based
[8] = Apparent permeability of the compound across pig LLC-PK1 cells; type: ADME, cell-based, Sus scrofa
In short: (§1)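 Parental porcine proximal tubule LLC-PK1 cell line. Apparent permeability was measured, and the efflux ratio was derived from it.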

Rattus norvegicus [9] = experiment: Lymphopenic activity in Lewis rat assessed as reduction in peripheral blood lymphocyte counts at 1 mg/kg, po measured 24 hrs post dosing relative to control; type: functional; design: scale not given: the % may be the effect or the level left
In short: (§2)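 Female Lewis rats (N = 5/group) received a single oral dose of 1 mg/kg in 20% captisol, 1% HPMC, 1% pluronic F68, pH 2.1 with MSA. Peripheral lymphocyte count is given as percent-of-control reduction versus vehicle at 24 h. Total plasma drug concentration was measured at 24 h. Statistics used ANOVA/Dunnett versus vehicle.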

[10] = Intrinsic clearance in rat liver microsomes at 1 uM after 30 mins; type: ADME, Microsome; conditions: read-out: CLH
[11] = Plasma protein binding in rat; type: ADME, cell-free; conditions: read-out: PPB (converted)
[12] = (§3) Plasma concentration in Lewis rat at 1 mg/kg, po measured 24 hrs post dosing; type: ADME, organism-based; design: dose 1 mg/kg, route oral; conditions: Lewis, plasma; in short: as §2
[13] = Solubility of the compound in simulated intestinal fluid at pH 6.8 after 2 to 3 days by HPLC analysis; type: physicochemical
[14] = Efflux ratio of permeability in pig LLC-PK1 cells; type: ADME, cell-based, Sus scrofa; in short: as §1
[15] = Clearance in nonhuman primates at 4 mg/kg, iv and 10 mg/kg, po; type: ADME, organism-based; conditions: in vivo
In short: (§4)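 Pharmacokinetics in male nonhuman primates. IV vehicle was 40% hydroxypropyl β-cyclodextrin/60% water with MSA, pH 3. Oral vehicle was 1% HPMC/1% pluronic F68/20% HPBCD/78% water with MSA, pH 2.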

[16] = Volume of distribution at steady state in Sprague-Dawley rat at 1 mg/kg, iv; type: ADME, organism-based; design: dose 1 mg/kg, route intravenous; conditions: in vivo, read-out: Vdss
In short: (§5)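 Male Sprague-Dawley rats. IV doses were given in DMSO. Oral doses were given in 20% Captisol/1% Tween 80, pH 2, with MSA. Plasma was collected up to 48 h after dosing.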

[17] = Oral bioavailability in Sprague-Dawley rat at 2 mg/kg; type: ADME, organism-based; conditions: in vivo; in short: as §5
[18] = Half life in Sprague-Dawley rat at 1 to 2 mg/kg, iv and po; type: ADME, organism-based; design: dose 1-2 mg/kg, route oral; conditions: in vivo; in short: as §5
[19] = Half life in Sprague-Dawley rat at 100 mg/kg, po; type: ADME, organism-based; design: dose 100 mg/kg, route oral; conditions: in vivo; in short: as §5
[20] = AUC (0 to infinity) in C57BL/6 mouse at 3 mg/kg, po; type: ADME, organism-based; design: time infinity, dose 3 mg/kg, route oral; conditions: plasma
In short: (§6)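 Female C57BL/6 mice. IV dosing used 40% hydroxypropyl β-cyclodextrin/60% water. Oral dosing used 1% HPMC/1% pluronic F68/20% HPBCD/78% water with MSA, pH 2.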

[21] = Oral bioavailability in C57BL/6 mouse at 3 mg/kg; type: ADME, organism-based; conditions: in vivo; in short: as §6
[22] = Clearance in C57BL/6 mouse at 1 mg/kg, iv and 3 mg/kg, po; type: ADME, organism-based; conditions: in vivo; in short: as §6
Rattus norvegicus [23] = experiment: Lymphopenic activity in Lewis rat assessed as reduction in peripheral blood lymphocyte counts at 3 mg/kg, po measured 24 hrs post dosing relative to control; type: functional; design: scale not given: the % may be the effect or the level left
In short: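 Female Lewis rats (N = 3/group) received a single oral dose in 20% captisol/1% HPMC/1% pluronic F68, pH 2, with MSA. Blood lymphocyte counts and plasma concentration were measured at 24 h, reported as mean ± SE. Comparison was versus vehicle by ANOVA/Dunnett, P < 0.05.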

[24] = Mean residence time in C57BL/6 mouse at 1 mg/kg, iv; type: ADME, organism-based; design: dose 1 mg/kg, route intravenous; conditions: in vivo; in short: as §6
[25] = AUC (0 to infinity) in nonhuman primates at 10 mg/kg, po; type: ADME, organism-based; design: dose 10 mg/kg, route oral, time infinity; conditions: plasma; in short: as §4
[26] = AUC (0 to infinity) in Sprague-Dawley rat at 100 mg/kg, po; type: ADME, organism-based; design: time infinity, dose 100 mg/kg, route oral; conditions: plasma; in short: as §5
[27] = Mean residence time in nonhuman primates at 4 mg/kg, iv; type: ADME, organism-based; design: dose 4 mg/kg, route intravenous; conditions: in vivo; in short: as §4
[28] = Volume of distribution at steady state in C57BL/6 mouse at 1 mg/kg, iv; type: ADME, organism-based; design: dose 1 mg/kg, route intravenous; conditions: in vivo, read-out: Vdss; in short: as §6
[29] = Volume of distribution at steady state in nonhuman primates at 4 mg/kg, iv; type: ADME, organism-based; design: dose 4 mg/kg, route intravenous; conditions: in vivo, read-out: Vdss; in short: as §4
[30] = AUC (0 to infinity) in Sprague-Dawley rat at 2 mg/kg, po; type: ADME, organism-based; design: time infinity, dose 2 mg/kg, route oral; conditions: plasma; in short: as §5
[31] = Oral bioavailability in nonhuman primates at 10 mg/kg; type: ADME, organism-based; conditions: in vivo; in short: as §4
[32] = Oral bioavailability in Sprague-Dawley rat at 100 mg/kg; type: ADME, organism-based; conditions: in vivo; in short: as §5
[33] = Mean residence time in Sprague-Dawley rat at 1 mg/kg, iv; type: ADME, organism-based; design: dose 1 mg/kg, route intravenous; conditions: in vivo; in short: as §5
[34] = Clearance in Sprague-Dawley rat at 1 mg/kg, iv and 2 mg/kg, po; type: ADME, organism-based; conditions: in vivo; in short: as §5
Plasma = experiment: as §3; type: ADME, organism-based; design: dose 1 mg/kg, route oral; conditions: in vivo, 24 h, BLD = below limit of detection; in short: as §2

T2 sequence (Q99500 whole entry): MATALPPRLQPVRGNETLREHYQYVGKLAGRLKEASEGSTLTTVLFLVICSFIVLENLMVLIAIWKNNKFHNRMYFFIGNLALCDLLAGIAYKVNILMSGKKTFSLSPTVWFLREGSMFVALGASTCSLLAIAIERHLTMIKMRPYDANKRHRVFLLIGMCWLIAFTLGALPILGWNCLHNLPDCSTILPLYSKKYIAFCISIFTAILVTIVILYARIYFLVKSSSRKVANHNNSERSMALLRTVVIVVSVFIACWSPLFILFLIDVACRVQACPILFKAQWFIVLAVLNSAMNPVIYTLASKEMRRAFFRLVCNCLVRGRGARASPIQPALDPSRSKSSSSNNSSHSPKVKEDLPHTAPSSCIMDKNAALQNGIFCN
T1 sequence (P21453 whole entry): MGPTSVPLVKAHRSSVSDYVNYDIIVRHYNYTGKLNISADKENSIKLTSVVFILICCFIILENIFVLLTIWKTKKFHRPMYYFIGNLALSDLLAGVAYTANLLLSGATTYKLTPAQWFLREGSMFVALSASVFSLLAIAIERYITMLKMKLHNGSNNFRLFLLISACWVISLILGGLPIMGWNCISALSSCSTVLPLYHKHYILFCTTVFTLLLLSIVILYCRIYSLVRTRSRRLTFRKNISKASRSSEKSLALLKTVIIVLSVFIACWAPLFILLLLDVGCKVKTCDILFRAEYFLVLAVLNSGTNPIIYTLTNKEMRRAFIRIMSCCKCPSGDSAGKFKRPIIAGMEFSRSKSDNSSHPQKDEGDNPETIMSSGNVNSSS

## Cn1cc(C(=O)Nc2ccc(-c3ccccc3)c(C(F)(F)F)c2)c(=O)c2cccc(CN)c21
[1]
  Efficacy: 118%
[2]
  Efficacy: 48%
[3]
  EC50: 5.6 µM
[4]
  EC50: 0.081 µM

## Cn1cc(C(=O)Nc2ccc(-c3ccccc3)c(C(F)(F)F)c2)c(=O)c2cnc(CCC(=O)O)cc21
[1]
  Efficacy: 88%
[2]
  Efficacy: 49%
[3]
  EC50: 1.3 µM
[4]
  EC50: 0.038 µM

## COc1ccncc1C(=O)NC(=O)Nc1ccc(-c2ccccc2)c(C(F)(F)F)c1
Rattus norvegicus [5]
  AUC: 73 µM·h
[6]
  AUC(0-t) at 24 h: 12 µM·h

## Cn1cc(C(=O)Nc2ccc(-c3ccccc3)c(C(F)(F)F)c2)c(=O)c2ccc(CCCO)cc21
[7]
  Activity: < 10%
[1]
  Efficacy: 118%
[3]
  EC50: > 25 µM
[4]
  EC50: 0.015 µM

## Cn1cc(C(=O)Nc2ccc(-c3ccccc3)c(C(F)(F)F)c2)c(=O)c2ccc(CCO)cc21
[8]
  Papp: 2.2 ×10⁻⁶ cm/s
Rattus norvegicus [9]
  Activity: -48%
[7]
  Activity: < 10%
[10]
  microsomal CLint at 1 µM: < 14 µL/min/mg
[11]
  fraction unbound: 0.073
[1]
  Efficacy: 118%
[12]
  concentration at 24 h: 27 ng/mL
[3]
  EC50: > 25 µM
[4]
  EC50: 0.008 µM
[13]
  solubility: 6 µg/mL (≈ 12.9 µM)
[14]
  efflux ratio: 1

## Cn1cc(C(=O)Nc2ccc(-c3ccccc3)c(C(F)(F)F)c2)c(=O)c2cnc(CO)cc21
[8]
  Papp: 2.5 ×10⁻⁶ cm/s
[15]
  clearance: 1.83 mL/min/kg
[16]
  Vd: 5.8 L/kg
[17]
  bioavailability: 132%
[18]
  half-life: 13 h
[19]
  half-life: 57 h
[20]
  AUC(0-inf): 16 µM·h
Rattus norvegicus [9]
  Activity: -60%
[7]
  Activity: < 10%
[21]
  bioavailability: 75%
[22]
  clearance: 5.17 mL/min/kg
[10]
  microsomal CLint at 1 µM: < 14 µL/min/mg
Rattus norvegicus [23]
  Activity: 88%
[11]
  fraction unbound: 0.083
[24]
  MRT: 20 h
[25]
  AUC(0-inf): 141 µM·h
[1]
  Efficacy: 106%
[26]
  AUC(0-inf): 1630 µM·h
[27]
  MRT: 40 h
[12]
  concentration at 24 h: 84 ng/mL
[3]
  EC50: > 25 µM
[28]
  Vd: 6 L/kg
[29]
  Vd: 4.3 L/kg
[4]
  EC50: 0.018 µM
[30]
  AUC(0-inf): 19 µM·h
[31]
  bioavailability: 67%
[13]
  solubility: > 200 µg/mL
[32]
  bioavailability: > 93%
[33]
  MRT: 19 h
[34]
  clearance: 5.17 mL/min/kg
[14]
  efflux ratio: 1

## Cn1cc(C(=O)Nc2ccc(-c3ccccc3)c(C(F)(F)F)c2)c(=O)c2ccc(C(=O)O)cc21
[8]
  Papp: 3 ×10⁻⁶ cm/s
Rattus norvegicus [9]
  Activity: 4%
[7]
  Activity: < 10%
[10]
  microsomal CLint at 1 µM: < 14 µL/min/mg
[11]
  fraction unbound: 0.02
[1]
  Efficacy: 98%
Plasma
  Cp: BLD
[3]
  EC50: > 25 µM
[4]
  EC50: 0.021 µM
[13]
  solubility: 48 µg/mL (≈ 103 µM)
[14]
  efflux ratio: 6.7

## Cn1cc(C(=O)Nc2ccc(-c3ccccc3)c(C(F)(F)F)c2)c(=O)c2cnccc21
Rattus norvegicus [9]
  Activity: -64%
[7]
  Activity: < 10%
[10]
  microsomal CLint at 1 µM: < 14 µL/min/mg
[11]
  fraction unbound: 0.083
[3]
  EC50: > 25 µM
[13]
  solubility: 5 µg/mL (≈ 11.8 µM)

## Cn1cc(C(=O)Nc2ccc(-c3ccccc3)c(C(F)(F)F)c2)c(=O)c2ccc(CN3CC(C(=O)O)C3)cc21
[7]
  Activity: < 10%
[1]
  Efficacy: 108%
[3]
  EC50: > 25 µM
[4]
  EC50: 0.025 µM
